Published values from different studies.
Read-out: metabolic stability

O=C(c1ccc(F)cc1)C1CCN(CCn2c(=O)[nH]c3ccccc3c2=O)CC1
half-life (mouse; liver microsomes): 22.8 min

CCOc1ccc2ccc(=O)oc2c1
half-life (male CD-1 mouse; hepatocytes; 1 µM): < 15 min

O=C1CCC(N2Cc3cc(Nc4noc5cc(F)ccc45)ccc3C2=O)C(=O)N1 (centres unmarked)
half-life (CD-1 mouse; hepatocytes): > 216 min

O=c1ccc2ccc(O)cc2o1
half-life (mouse; liver microsomes): 2 min

CC(C)Oc1ccc(S(=O)(=O)c2ccc(Oc3cc(OCC(N)=O)c(C(=O)C(Cl)Cl)cc3[N+](=O)[O-])cc2)cc1
half-life (mouse; liver microsomes; 20 µM): 7.2 min

O=C(O)Cc1ccccc1Nc1c(Cl)cccc1Cl
half-life (mouse; liver microsomes): 60.8 min

O=c1ccc2cc(O)ccc2o1
half-life (mouse; liver microsomes; 20 µM): 8.22 min

CC1(CN)CCN(c2cnc3c(Sc4ccncc4Cl)n[nH]c3n2)CC1
half-life (mouse; liver microsomes): 630 min
